Laboratory results taken from ChEMBL document CHEMBL3397001, “Metabolic glycoengineering sensitizes drug-resistant pancreatic cancer cells to tyrosine kinase inhibitors erlotinib and gefitinib” (2015).
Active and inactive are the calls of the source.

Tests used:
[1] = biological target: Epidermal growth factor receptor (Homo sapiens) (UniProt P00533); assay: Increase in sialylation of EGFR in human SW1990 cells after 48 hrs by mass spectrometry based glycosite and glycan analysis method; assay type: cell-based
Procedure, shortened: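 EGFR sialylation in treated cells assessed by mass spectrometry-based glycosite and glycan analysis.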

[2] = biological target: Epidermal growth factor receptor (Homo sapiens) (UniProt P00533); assay: Inhibition of Alexa fluor 488-labeled EGFbinding to EGFR in human SW1990 cells assessed as reduction in available surface bound EGFR at 100 uM after 1 hr by flow cytometry; assay type: cell-based
Procedure, shortened: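 Intact cells incubated with Alexa Fluor 488-labeled EGF for one hour at room temperature, then surface-bound label read by flow cytometry (saturation binding). At least 3 biological replicates; mean ± SEM.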

[3] = biological target: Epidermal growth factor receptor (Homo sapiens) (UniProt P00533); assay: Inhibition of EGFR phosphorylation in human SW1990 cells at 50 and 100 uM by immunofluorescence assay; assay type: cell-based
Procedure, shortened: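 Treated cells stimulated with EGF for 2.0 min, fixed, stained with anti-p-EGFR plus FITC-labeled anti-rabbit secondary and DAPI, then imaged by immunofluorescence microscopy.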

[4] = biological target: Epidermal growth factor receptor (Homo sapiens) (UniProt P00533); assay: Inhibition of EGFR phosphorylation in human SW1990 cells at 25 to 100 uM by Western blotting method; assay type: cell-based
Procedure, shortened: (§1)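 Cells exposed to increasing analog levels; lysates immunoblotted for phospho-EGFR and total EGFR. Significance threshold p < 0.05.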

SW1990 [5] = assay: Effect on total EGFR levels in human SW1990 cells at 25 to 100 uM by Western blotting method; assay type: functional, cell-based; procedure, shortened: as §1
[6] = biological target: Epidermal growth factor receptor (Homo sapiens) (UniProt P00533); assay: Inhibition of EGFR-mediated STAT3 phosphorylation in human SW1990 cells at 25 to 100 uM by Western blotting method; assay type: cell-based
Procedure, shortened: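 Cells treated at several analog concentrations; lysates immunoblotted for phospho-STAT3, with band intensity quantified by densitometry. At least 3 biological replicates; mean + SEM; p < 0.05.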

SW1990 [7] = assay: Inhibition of cell proliferation of human SW1990 cells at 100 to 300 uM after 48 hrs by cell counting method; assay type: functional, cell-based
SW1990 [8] = assay: Inhibition of cell proliferation of human SW1990 cells at 25 and 50 uM after 48 hrs by cell counting method; assay type: functional, cell-based
SW1990 [9] = assay: Potentiation of erlotinib-induced antiproliferative effect against human SW1990 cells pre-treated with 50 uM compound for 48 hrs followed by erlotinib exposure for additional after 72 hrs by cell counting method; assay type: functional, cell-based
Procedure, shortened: (§2)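 Cells given sugar analog (0, 25 or 50 μM; 12.5 or 25 μM for the azido analog) plus a concentration range of erlotinib or gefitinib, and growth inhibition measured. Synergy expressed as Combination Index, CI = D1/(Dx)1 + D2/(Dx)2, plotted against percent inhibition. At least 3 biological replicates; mean ± SEM.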

SW1990 [10] = assay: Potentiation of gefitinib-induced antiproliferative effect against human SW1990 cells pre-treated with 50 uM compound for 48 hrs […] for additional after 72 hrs by cell counting method; assay type: functional, cell-based; procedure, shortened: as §2
SW1990 [11] = assay: Potentiation of gefitinib-induced antiproliferative effect against human SW1990 cells assessed as combination index pre-treated with 50 uM compound for 48 hrs […] for additional after 72 hrs by cell counting method; assay type: functional; procedure, shortened: as §2
SW1990 [12] = assay: Potentiation of erlotinib-induced antiproliferative effect against human SW1990 cells assessed as combination index pre-treated with 50 uM compound for 48 hrs followed by erlotinib exposure for additional after 72 hrs by cell counting method; assay type: functional; procedure, shortened: as §2
SW1990 [13] = assay: Potentiation of erlotinib-induced antiproliferative effect against human SW1990 cells pre-treated with 25 uM compound for 48 hrs followed by erlotinib exposure for additional after 72 hrs by cell counting method; assay type: functional, cell-based; procedure, shortened: as §2
SW1990 [14] = assay: Potentiation of gefitinib-induced antiproliferative effect against human SW1990 cells pre-treated with 25 uM compound for 48 hrs […] for additional after 72 hrs by cell counting method; assay type: functional, cell-based; procedure, shortened: as §2
SW1990 [15] = assay: Potentiation of erlotinib-induced antiproliferative effect against human SW1990 cells assessed as combination index pre-treated with 12.5 and 25 uM compound for 48 hrs followed by erlotinib exposure for additional after 72 hrs by cell counting method; assay type: functional; procedure, shortened: as §2
SW1990 [16] = assay: Inhibition of cell proliferation of human SW1990 cells at <25 uM after 72 hrs by cell counting method

Epidermal growth factor receptor (Homo sapiens), sequence (P00533 whole entry): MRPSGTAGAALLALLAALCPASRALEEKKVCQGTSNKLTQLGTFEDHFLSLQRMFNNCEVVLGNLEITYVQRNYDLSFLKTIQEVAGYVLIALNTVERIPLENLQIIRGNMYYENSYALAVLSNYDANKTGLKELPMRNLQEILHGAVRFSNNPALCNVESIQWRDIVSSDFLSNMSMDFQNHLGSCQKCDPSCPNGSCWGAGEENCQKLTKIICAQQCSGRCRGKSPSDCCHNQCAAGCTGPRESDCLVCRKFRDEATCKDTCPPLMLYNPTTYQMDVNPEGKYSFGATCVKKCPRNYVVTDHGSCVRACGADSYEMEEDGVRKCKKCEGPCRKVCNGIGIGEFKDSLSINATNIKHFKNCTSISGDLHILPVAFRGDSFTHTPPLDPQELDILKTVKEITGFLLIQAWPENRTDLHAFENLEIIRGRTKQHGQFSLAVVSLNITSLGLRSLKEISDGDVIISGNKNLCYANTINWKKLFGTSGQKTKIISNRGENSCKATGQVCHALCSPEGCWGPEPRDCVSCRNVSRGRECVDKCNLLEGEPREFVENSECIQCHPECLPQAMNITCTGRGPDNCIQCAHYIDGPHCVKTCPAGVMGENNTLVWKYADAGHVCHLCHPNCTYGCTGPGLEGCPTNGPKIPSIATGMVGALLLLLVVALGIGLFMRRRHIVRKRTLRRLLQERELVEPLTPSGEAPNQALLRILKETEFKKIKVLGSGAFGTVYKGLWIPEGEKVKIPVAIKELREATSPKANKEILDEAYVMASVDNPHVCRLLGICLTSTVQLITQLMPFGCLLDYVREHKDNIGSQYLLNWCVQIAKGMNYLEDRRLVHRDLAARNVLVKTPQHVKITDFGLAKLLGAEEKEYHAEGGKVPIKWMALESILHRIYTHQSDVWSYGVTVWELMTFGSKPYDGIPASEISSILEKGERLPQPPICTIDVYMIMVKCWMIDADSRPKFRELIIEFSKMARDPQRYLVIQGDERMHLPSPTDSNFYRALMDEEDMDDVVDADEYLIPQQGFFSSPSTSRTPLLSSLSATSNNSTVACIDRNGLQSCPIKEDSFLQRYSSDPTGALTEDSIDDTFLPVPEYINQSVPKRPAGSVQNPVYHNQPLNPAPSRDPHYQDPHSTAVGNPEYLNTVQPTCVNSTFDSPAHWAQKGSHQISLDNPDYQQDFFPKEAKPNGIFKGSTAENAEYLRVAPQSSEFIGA

Row | fold change (FC) [1] | inhibition [2] | inhibition [3] | inhibition [4] | inhibition [6] | SMILES | Activity (SW1990 [5]) | inhibition (SW1990 [7]) | inhibition (SW1990 [8]) | Activity (SW1990 [9]) | Activity (SW1990 [10]) | CI (SW1990 [11]) | CI (SW1990 [12]) | Activity (SW1990 [13]) | Activity (SW1990 [14]) | CI (SW1990 [15]) | inhibition (SW1990 [16])
1 | 2 | Active | Active | Active | Dose-dependent effect | CCCC(=O)OC1O[C@H](CO)[C@@H](OC(=O)CCC)[C@H](OC(=O)CCC)[C@@H]1NC(C)=O (stereo partly specified) | inactive | Active | inactive | Active | Active | 0.23 | 0.23 | Active | Active |  | 
2 |  |  |  |  |  | CCCC(=O)OC1O[C@H](CO)[C@@H](OC(=O)CCC)[C@H](OC(=O)CCC)[C@@H]1NC(=O)CN=[N+]=[N-] (stereo partly specified) |  |  |  |  |  |  |  |  |  | 0.34 | Active
